≈ marks a conversion by molar mass, not a printed value. Calls of active or inactive are those of the source. No cut-off for these calls is given here.
System: Cylindrotheca closterium
Test: Antimicrobial activity against Cylindrotheca closterium AC 170 after 48 hrs
Type: functional, organism-based
Settings: not given
Outline: (§1)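 Microalgal cultures (0.4 μg/mL chlorophyll A) in F/2 medium were incubated with compound for 48 h at 18 °C under a 15:9 light:dark cycle with cool-white fluorescent light at 54 μmol photons/m²·s. Relative optical density at 600 nm gave the MIC versus a seawater control.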

Structure (SMILES)	Activity
COc1cc(C)c(O)c(C/C=C(\C)C[C@]2(O)C[C@@]3(C)CCC[C@]3(C)C(=O)[C@@H]2CC(C)(C)O)c1	inactive
CC(=O)/C=C1\C[C@@]2(C)CCC[C@]2(C)C2=C1CC(C)(C)O2	inactive
CC1=C(CC(C)(C)O)C(=O)[C@@]2(C)CCC[C@]2(C)C1	inactive

System: Pseudoalteromonas distincta
Test: Antibacterial activity against Pseudoalteromonas elyakovii ATCC 700519 after 48 hrs by microtiter broth dilution method
Type: functional
Settings: ATCC 700519, 48 h
Outline: (§2)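 Marine bacterial strains at 2×10^8 cells/mL were exposed to compound for 48 h at 25 °C in Mueller Hinton broth supplemented with NaCl (15 g/L). MIC was set by microtiter broth dilution against a culture-medium control.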

Structure (SMILES)	MIC [µg/mL]
COc1cc(C)c(O)c(C/C=C(\C)C[C@]2(O)C[C@@]3(C)CCC[C@]3(C)C(=O)[C@@H]2CC(C)(C)O)c1	> 100
CC(=O)/C=C1\C[C@@]2(C)CCC[C@]2(C)C2=C1CC(C)(C)O2	> 100
CC1=C(CC(C)(C)O)C(=O)[C@@]2(C)CCC[C@]2(C)C1	> 100

System: Vibrio aestuarianus
Test: Antibacterial activity against Vibrio aestuarianus ATCC 35048 after 48 hrs by microtiter broth dilution method
Type: functional
Settings: ATCC 35048, 48 h
Outline: as §2

Structure (SMILES)	MIC [µg/mL]
COc1cc(C)c(O)c(C/C=C(\C)C[C@]2(O)C[C@@]3(C)CCC[C@]3(C)C(=O)[C@@H]2CC(C)(C)O)c1	> 100
CC(=O)/C=C1\C[C@@]2(C)CCC[C@]2(C)C2=C1CC(C)(C)O2	> 100
CC1=C(CC(C)(C)O)C(=O)[C@@]2(C)CCC[C@]2(C)C1	> 100

System: Polaribacter irgensii
Test: Antibacterial activity against Polaribacter irgensii ATCC 700398 after 48 hrs by microtiter broth dilution method
Type: functional
Settings: ATCC 700398, 48 h
Outline: as §2

Structure (SMILES)	MIC [µg/mL]
COc1cc(C)c(O)c(C/C=C(\C)C[C@]2(O)C[C@@]3(C)CCC[C@]3(C)C(=O)[C@@H]2CC(C)(C)O)c1	> 100
CC(=O)/C=C1\C[C@@]2(C)CCC[C@]2(C)C2=C1CC(C)(C)O2	> 100
CC1=C(CC(C)(C)O)C(=O)[C@@]2(C)CCC[C@]2(C)C1	> 100

System: Salmonella typhimurium
Test: Antibacterial activity against Salmonella Typhimurium ATCC 35986 after 48 hrs by microtiter broth dilution method
Type: functional, Salmonella enterica subsp. enterica serovar Typhimurium
Settings: Salmonella enterica, ATCC 35986, 48 h
Outline: (§3)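 Terrestrial bacterial strains at 2×10^8 cells/mL were incubated with compound for 48 h at 25 °C in trypsic soy broth. MIC was read by microtiter broth dilution against a culture-medium control.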

Structure (SMILES)	MIC [µg/mL]
COc1cc(C)c(O)c(C/C=C(\C)C[C@]2(O)C[C@@]3(C)CCC[C@]3(C)C(=O)[C@@H]2CC(C)(C)O)c1	> 100
CC(=O)/C=C1\C[C@@]2(C)CCC[C@]2(C)C2=C1CC(C)(C)O2	> 100
CC1=C(CC(C)(C)O)C(=O)[C@@]2(C)CCC[C@]2(C)C1	> 100

System: Escherichia coli
Test: Antibacterial activity against Escherichia coli ATCC 35049 after 48 hrs by microtiter broth dilution method
Type: functional
Settings: ATCC 35049, 48 h
Outline: as §3

Structure (SMILES)	MIC [µg/mL]
COc1cc(C)c(O)c(C/C=C(\C)C[C@]2(O)C[C@@]3(C)CCC[C@]3(C)C(=O)[C@@H]2CC(C)(C)O)c1	> 100
CC(=O)/C=C1\C[C@@]2(C)CCC[C@]2(C)C2=C1CC(C)(C)O2	> 100
CC1=C(CC(C)(C)O)C(=O)[C@@]2(C)CCC[C@]2(C)C1	> 100

System: Bacillus subtilis
Test: Antibacterial activity against Bacillus subtilis ATCC 55572 after 48 hrs by microtiter broth dilution method
Type: functional
Settings: ATCC 55572, 48 h
Outline: as §3

Structure (SMILES)	MIC [µg/mL]
COc1cc(C)c(O)c(C/C=C(\C)C[C@]2(O)C[C@@]3(C)CCC[C@]3(C)C(=O)[C@@H]2CC(C)(C)O)c1	> 100
CC(=O)/C=C1\C[C@@]2(C)CCC[C@]2(C)C2=C1CC(C)(C)O2	> 100
CC1=C(CC(C)(C)O)C(=O)[C@@]2(C)CCC[C@]2(C)C1	> 100

System: Exanthemachrysis gayraliae
Test: Antimicrobial activity against Exanthemachrysis gayraliae AC 15 after 48 hrs
Type: functional
Settings: not given
Outline: as §1

Structure (SMILES)	Activity
COc1cc(C)c(O)c(C/C=C(\C)C[C@]2(O)C[C@@]3(C)CCC[C@]3(C)C(=O)[C@@H]2CC(C)(C)O)c1	inactive
CC(=O)/C=C1\C[C@@]2(C)CCC[C@]2(C)C2=C1CC(C)(C)O2	inactive

Same assay, conditions: AC 15, 48 h

Structure (SMILES)	MIC [µg/mL]
CC1=C(CC(C)(C)O)C(=O)[C@@]2(C)CCC[C@]2(C)C1	1 (≈ 3.99 µM)

System: Sargassum muticum
Test: Antimicrobial activity against Sargassum muticum after 48 hrs
Type: functional, organism-based
Settings: not given
Outline: (§4)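 Spores (3000 spores/mL) in F/2 medium were exposed to compound for 48 h at 18 °C under a 15:9 light:dark cycle with cool-white fluorescent light at 54 μmol photons/m²·s. Germination and attachment rates were then scored.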

Structure (SMILES)	IC50 [µg/mL]
CC(=O)/C=C1\C[C@@]2(C)CCC[C@]2(C)C2=C1CC(C)(C)O2	> 100
CC1=C(CC(C)(C)O)C(=O)[C@@]2(C)CCC[C@]2(C)C1	1 (≈ 3.99 µM)

System: Ulva intestinalis
Test: Antimicrobial activity against Ulva intestinalis after 48 hrs
Type: functional, organism-based
Settings: not given
Outline: as §4

Structure (SMILES)	IC50 [µg/mL]
CC(=O)/C=C1\C[C@@]2(C)CCC[C@]2(C)C2=C1CC(C)(C)O2	2.5 (≈ 9.11 µM)
CC1=C(CC(C)(C)O)C(=O)[C@@]2(C)CCC[C@]2(C)C1	1 (≈ 3.99 µM)

Target: not listed separately
Test: Inhibition of Mytilus edulis phenoloxidase after 2 hrs
Settings: not given
Outline: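 Purified mussel phenoloxidase was preincubated with compound for 2 h. Activity was then followed as the rise in absorbance at 475 nm with L-Dopa (10 mM) as substrate, and percent inhibition was calculated against the control.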

Structure (SMILES)	IC50 [µg/mL]
CC(=O)/C=C1\C[C@@]2(C)CCC[C@]2(C)C2=C1CC(C)(C)O2	2.5 (≈ 9.11 µM)
CC1=C(CC(C)(C)O)C(=O)[C@@]2(C)CCC[C@]2(C)C1	1 (≈ 3.99 µM)

System: not listed separately
Test: Toxicity against Echinus esculentus larvae after 48 hrs
Settings: not given
Outline: (§5)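 Larvae incubated with compounds at 0.5, 1, 2.5, 5, 10, 25, 50 and 100 μg/mL, 10–15 larvae per well in 2 mL solution. Viable larvae counted after 48 h exposure. LC50 is the concentration giving 50% mortality relative to control, derived by curve fitting. Six replicates per test and control, with two batches of organisms.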

Structure (SMILES)	LC50 at 48 h [µg/mL]
COc1cc(C)c(O)c(C/C=C(\C)C[C@]2(O)C[C@@]3(C)CCC[C@]3(C)C(=O)[C@@H]2CC(C)(C)O)c1	> 100
CC(=O)/C=C1\C[C@@]2(C)CCC[C@]2(C)C2=C1CC(C)(C)O2	> 100
CC1=C(CC(C)(C)O)C(=O)[C@@]2(C)CCC[C@]2(C)C1	> 100

System: not listed separately
Test: Toxicity against Crassostrea gigas larvae after 48 hrs
Settings: not given
Outline: as §5

Structure (SMILES)	LC50 at 48 h [µg/mL]
COc1cc(C)c(O)c(C/C=C(\C)C[C@]2(O)C[C@@]3(C)CCC[C@]3(C)C(=O)[C@@H]2CC(C)(C)O)c1	> 100
CC(=O)/C=C1\C[C@@]2(C)CCC[C@]2(C)C2=C1CC(C)(C)O2	> 100
CC1=C(CC(C)(C)O)C(=O)[C@@]2(C)CCC[C@]2(C)C1	> 100

System: Chrysotila roscoffensis
Test: Antimicrobial activity against Pleurochrysis roscoffensis AC 238 after 48 hrs
Type: functional, organism-based
Settings: not given
Outline: as §1

Structure (SMILES)	Activity
COc1cc(C)c(O)c(C/C=C(\C)C[C@]2(O)C[C@@]3(C)CCC[C@]3(C)C(=O)[C@@H]2CC(C)(C)O)c1	inactive
CC(=O)/C=C1\C[C@@]2(C)CCC[C@]2(C)C2=C1CC(C)(C)O2	inactive
CC1=C(CC(C)(C)O)C(=O)[C@@]2(C)CCC[C@]2(C)C1	inactive

— ChEMBL document CHEMBL1154141, “Meroditerpenoids and derivatives from the brown alga Cystoseira baccata and their antifouling properties” (J Nat Prod, 2008)
